# Compounds with a hit are over-represented: about 3.6% of the library has one in this group of screens.
# VIM-2 inhibitor: blocks Pseudomonas aeruginosa VIM-2 metallo-beta-lactamase. purified VIM-2, nitrocefin hydrolysis, epi-absorbance fluorescence. inhibition, % at 5.6 µM. 290,000 compounds, 0.89% hits. AID 1527;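 active = inhibition above the mean of all tested compounds plus 3 SD, cutoff set per screening run, cut at about 7.5% in these data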;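 also: red hydrolysis product quenches plate fluorescence so inhibitors raise well fluorescence; 0% = enzyme with DMSO and 100% = DMSO without enzyme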
# IMP-1 inh: blocks Pseudomonas aeruginosa IMP-1 metallo-beta-lactamase; inhibition, % at 5.6 µM; AID 1556; purified IMP-1, nitrocefin hydrolysis, epi-absorbance fluorescence; 290,000 compounds, 0.45% hits;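 active = inhibition above the mean plus 3 SD of all compounds in the same screening run, cut at about 4.5% in these data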;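 also: 0% = IMP-1 with DMSO and 100% = DMSO wells lacking enzyme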
#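 System – purified recombinant IMP-1 beta-lactamase · Input – IMP-1 dispensed at 0.2 nM · Timing – 15 min preincubation plus 25 min reaction at 25 °C · Signal – Epi-absorbance fluorescence, 480 nm excitation, 530 nm emission · Measure – percent IMP-1 inhibition derived from blank-referenced optical density · Controls – Enzyme-plus-DMSO low control, enzyme-free DMSO high control · Replication – singlicate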
# PAFAH2 inh: PAFAH2 (human) inhibition; Q99487; recombinant PAFAH2, FP-rhodamine activity probe, fluorescence polarization; inhibition, % at 3.39 µM; 340,000 compounds, 0.99% hits; AID 492956;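 active = inhibition above the mean over all tested compounds plus 3 SD, cut at about 30% in these data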;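 also: inhibitors block probe labeling of enzyme so polarization drops; 0% = enzyme with DMSO and 100% = wells lacking PAFAH2 protein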
# PAFAH1B3 inh: blocks human PAF acetylhydrolase 1B catalytic subunit 3; Q15102; recombinant PAFAH1B3, FP-rhodamine probe, fluorescence polarization; inhibition, % at 3.39 µM; 340,000 compounds, 0.28% hits;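 active = inhibition above the screen-wide average of all tested compounds plus 3 SD, cut at about 25% in these data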;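 also: 0% = enzyme with DMSO only and 100% = wells lacking PAFAH1B3 protein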
# Target sequence (Q15102 whole entry, looked up): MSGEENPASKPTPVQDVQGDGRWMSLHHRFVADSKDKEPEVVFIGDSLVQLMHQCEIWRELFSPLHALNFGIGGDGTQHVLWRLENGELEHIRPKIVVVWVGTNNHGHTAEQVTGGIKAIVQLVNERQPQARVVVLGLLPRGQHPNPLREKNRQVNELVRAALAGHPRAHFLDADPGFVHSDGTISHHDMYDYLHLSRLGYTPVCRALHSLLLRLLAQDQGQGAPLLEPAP
# pPAFAH inh: pPAFAH (human) enzyme inhibition; Q13093; recombinant pPAFAH, FP-rhodamine probe fluorescence polarization; inhibition, % at 3.39 µM; 330,000 compounds, 1.5% hits; AID 463082;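 active = inhibition above the mean inhibition across the screen plus 3 SD, cut at about 25% in these data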;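 also: inhibitors block binding of the rhodamine activity-based probe so polarization drops; 0% = enzyme with DMSO and 100% = wells lacking pPAFAH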
# PAFAH1B2 FP inh: blocks human PAF acetylhydrolase 1b catalytic subunit 2; P68402; recombinant PAFAH1B2, FP-rhodamine activity probe, fluorescence polarization; inhibition, % at 3.39 µM; 340,000 compounds, 1.2% hits;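 active = inhibition above the mean of all tested compounds plus 3 SD, cut at about 24% in these data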;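 also: 0% = enzyme with DMSO and 100% = wells lacking PAFAH1B2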
# Target sequence (P68402 whole entry, looked up): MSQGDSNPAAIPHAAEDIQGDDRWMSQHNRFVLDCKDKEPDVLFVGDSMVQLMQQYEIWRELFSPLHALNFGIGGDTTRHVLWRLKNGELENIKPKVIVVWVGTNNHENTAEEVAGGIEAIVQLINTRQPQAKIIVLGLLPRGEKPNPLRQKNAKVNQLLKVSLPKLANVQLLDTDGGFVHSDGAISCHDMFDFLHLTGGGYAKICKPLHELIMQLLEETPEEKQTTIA
# pPAFAH FP conf: confirmation of human plasma PAF acetylhydrolase (pPAFAH) inhibitors; shares compounds with pPAFAH inh; recombinant pPAFAH, FP-Rh probe fluorescence polarization; inhibition, % at 3.39 µM; 2,300 compounds, 72% hits; AID 463230;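 active = mean inhibition of the triplicate above the hit cutoff set for the earlier primary screen, cut at about 25% in these data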;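 also: 0% = enzyme with DMSO and 100% = wells lacking pPAFAH enzyme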
# The depositor's hits bear a star; . = not tested or not shown.
SMILES,VIM-2 inhibitor,IMP-1 inh,PAFAH2 inh,PAFAH1B3 inh,pPAFAH inh,PAFAH1B2 FP inh,pPAFAH FP conf
O=C1/C(=C\c2cccc([N+](=O)[O-])c2O)SC(=S)N1Cc1ccccc1,0.8,-5.4,2.3,-12.5,34.7*,-0.8,77.0*
COCc1cc(=O)n2[nH]c(-c3ccsc3-n3c(C)ccc3C)cc2n1,-1.5,-2.5,54.4*,15.6,46.4*,8.0,18.5
NC(=O)c1ccc(NC(=O)c2ccc(COc3ccc(F)cc3)o2)cc1,.,.,15.8,4.4,1.3,1.2,.
CC(=O)N[C@H]1[C@H]([C@H](O)[C@H](O)CO)O[C@](O)(C(=O)O)C[C@@H]1O,.,.,4.2,-11.9,.,0.7,.
Cc1cccc(NC(=O)c2cccc(S(=O)(=O)Nc3ccccc3C(=O)O)c2)c1,-1.6,-2.1,-8.8,6.0,-10.6,0.7,.
CN1CCN(C(=O)c2cc3sc4ccccc4c3s2)CC1,1.2,-0.6,.,.,52.0*,.,7.1
O=C(Nc1ccccc1C(F)(F)F)NC1(C(=O)N2CCOCC2)CCCCC1,.,.,28.6,9.2,.,0.7,.
CCCCC(=O)Nc1ncc(S(=O)(=O)c2ccc([N+](=O)[O-])cc2)s1,1.6,-0.5,8.1,0.4,-1.6,1.4,.
CCn1cc(S(=O)(=O)Nc2ncccn2)cn1,-1.7,-0.5,2.2,6.5,2.2,-2.9,.
Cc1ccc(-n2nnnc2SCC(=O)NCC2(N3CCOCC3)CCCCC2)c(C)c1,.,.,5.6,5.5,.,6.0,.
CC(C)NC(=O)c1ccc(COc2cc(Cl)ccc2Cl)o1,-1.6,-0.1,4.0,9.1,4.8,5.4,.
Cc1cccc(C)c1NC(=O)CN(C)C(=O)c1cc(S(=O)(=O)N(C)C)ccc1N1CCCC1,.,.,2.0,7.4,35.3*,-2.8,3.8
O=C(N/N=C/c1ccc(O)c(O)c1O)/C(=C/c1ccc([N+](=O)[O-])cc1)NC(=O)c1ccccc1,-3.3,-4.8,11.0,16.3,37.7*,7.9,46.9*
O=C(CN1C(=O)/C(=C/c2ccco2)SC1=S)Nc1ccc(C(=O)O)c(O)c1,-2.0,7.2*,9.1,7.2,41.0*,-0.6,14.2
CCc1nnc(NC(=O)CSCc2cc(=O)n3ccsc3n2)s1,-1.1,0.2,8.6,3.2,-1.8,2.0,.
Cc1cccc(S(=O)(=O)Nc2ccc(-c3cn4ccccc4n3)cc2)c1,-0.6,-0.9,11.8,2.1,34.6*,1.9,21.6
CCOc1ccc(OCCC(=O)N(CC)CC(=O)Nc2ccccc2C(F)(F)F)cc1,.,.,-4.5,8.2,3.5,2.5,.
CCOC(=O)C1Nc2ccc(Br)cc2C2C=CCC12 (configuration not stated),-1.0,-1.7,13.8,12.0,35.0*,6.3,3.9
COc1cc(N=Nc2cccc(S(N)(=O)=O)c2)c2ccccc2c1N,-3.0,-4.4,20.1,17.7,49.5*,11.8,31.5*
O=C(CSc1ncccc1C(=O)O)NC1CCCCC1,-6.6,-1.7,0.2,-5.0,3.7,3.6,.
CCCn1nc([N+](=O)[O-])c(C(C#N)c2nc3ccccc3o2)c(Cl)c1=O (configuration not stated),-4.1,-3.0,46.1*,28.1*,68.7*,39.5*,58.0*
O=C(COc1coc(CN2CCc3ccccc3C2)cc1=O)Nc1cccc(Cl)c1,.,.,16.6,5.8,17.9,3.6,.
COc1ccc(CNC(=O)c2sc(=S)n(-c3ccccc3)c2N)cc1,0.2,0.0,-12.3,4.8,1.5,2.8,.
COc1cccc(NC(=O)C2C3CC4OC(=O)C2C4C3)c1 (configuration not stated),0.4,-3.8,5.0,-5.6,2.8,0.8,.
O=C(CN1C(=O)/C(=C/c2ccco2)SC1=S)NC1CCS(=O)(=O)C1 (configuration not stated),-2.3,5.6*,19.6,16.0,38.4*,3.5,1.0
SMILES,VIM-2 inhibitor,IMP-1 inh,PAFAH2 inh,PAFAH1B3 inh,pPAFAH inh,PAFAH1B2 FP inh,pPAFAH FP conf
N#CC1=C(N)C2=C(N3CCCCC3)CCCC2C1(C#N)C#N (configuration not stated),-4.8,-3.3,39.6*,46.1*,38.0*,25.9*,4.8
O=C1c2ccccc2-c2onc3ccc(NCc4ccco4)c1c23,-0.7,-2.5,120.7*,103.8*,81.7*,105.2*,103.5*
CC1CCCC(C)N1CC(O)COCc1ccccc1F (configuration not stated),0.6,0.0,-1.6,-3.8,0.9,-0.1,.
O=C(CNC(=O)N1CC(=O)Nc2ccccc21)Nc1cc(Cl)ccc1Cl,-1.5,-0.9,-4.8,7.2,0.7,-0.4,.
CCCN1CCN(C(=O)c2ccc3nc(CC)c(CC)nc3c2)CC1,-0.2,-3.2,-1.2,2.1,3.9,0.2,.
COC(=O)C1=C(C)N(c2ccc(OC)cc2)C(C)=C(C(=O)OC)C1c1ccccc1,-3.6,-1.5,-0.2,-5.5,1.7,0.0,.
NS(=O)(=O)c1ccc(-c2ccc(C=C3C(=O)c4ccccc4C3=O)o2)cc1,1.1,-0.8,0.1,8.2,6.4,1.8,.
COc1ccc(CN2CCN(Cc3c[nH]c4ccccc34)CC2CCO)c(F)c1 (configuration not stated),-1.1,-3.9,-1.8,8.9,19.3,6.5,.
COc1ccc(-c2csc(Nc3ccc(S(=O)(=O)Nc4cc(C)on4)cc3)n2)cc1C,-2.1,-3.8,37.3*,10.4,39.9*,14.0,61.5*
O=C(O)c1cc(O)c2c(c1)C(=O)c1cc(O)cc(O)c1C2=O,-2.3,-2.2,13.4,17.1,35.5*,16.3,24.2
CNC[C@H]1Oc2ccc(NC(=O)C3CCCCC3)cc2CC(=O)N([C@H](C)CO)C[C@@H]1C,.,.,3.1,1.4,3.1,2.5,.
CCc1cc(=O)oc2cc(C)cc(OC(C)C(=O)NCCCN3CCCC3=O)c12 (configuration not stated),-0.3,-2.5,-5.4,5.3,4.1,4.4,.
CCCCCn1c(=N)c(S(=O)(=O)c2ccc(Br)cc2)cc2c(=O)n3cccc(C)c3nc21,-5.7,-2.7,4.3,-1.6,1.2,7.7,.
CN(C)c1ncc(C2=C(Cl)C(=O)C(N3CCCC3)=C(Cl)C2=O)s1,-0.2,5.2*,28.6,26.9*,49.5*,9.5,10.1
C=CCn1c(SCC(=O)c2ccc(O)c(O)c2)nnc1-c1cccnc1,0.7,-1.3,23.9,7.5,50.3*,4.0,18.8
CCCc1ccc(C(C)NC(=S)NCc2ccc(F)cc2)cc1 (configuration not stated),-2.9,-3.0,-7.1,5.4,4.4,14.8,.
O=C(O)/C(CC(=O)c1ccc(Cl)cc1)=N/Nc1ccc([N+](=O)[O-])cc1[N+](=O)[O-],-2.6,-1.9,20.9,9.9,35.2*,20.2,71.5*
CCOC(=O)N1CCN(C(=O)CCN2C(=O)COc3ccc(C)cc32)CC1,-2.6,-1.2,-1.4,-1.8,77.5*,-0.3,-4.9
COc1cc2c(C(F)(F)F)c(-c3ccc(C#N)cc3)oc(=O)c2cc1OC,.,.,7.6,-5.9,-0.4,6.7,.
